# RAD52 anneal inh: RAD52 DNA annealing inhibitors, primary screen, biochemical, FRET, single point, set 2 | inhibition, % at 18.7 µM | recombinant RAD52 DNA annealing, FRET fluorescence | DNA repair protein RAD52 homolog (Homo sapiens), P43351 | AID 651710, 2012 | 360,000 tested, 0.46% active;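 active = every replicate showing at least 50% inhibition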
# RAD54 branch: inhibitors of human RAD54 branch migration, primary screen, biochemical, fluorescence, single point | DNA repair and recombination protein RAD54-like (Homo sapiens), Q92698 | RAD54 Holliday junction branch migration, FAM/BHQ fluorescence | inhibition, % at 10.4 µM | 360,000 tested, 0.14% active;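 active = mean normalized replicate activity at least 40 and at least half of replicates scoring 40 or more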;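 also: inhibitors cause a drop in the FAM fluorescence signal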
# Target sequence (Q92698 whole entry, looked up): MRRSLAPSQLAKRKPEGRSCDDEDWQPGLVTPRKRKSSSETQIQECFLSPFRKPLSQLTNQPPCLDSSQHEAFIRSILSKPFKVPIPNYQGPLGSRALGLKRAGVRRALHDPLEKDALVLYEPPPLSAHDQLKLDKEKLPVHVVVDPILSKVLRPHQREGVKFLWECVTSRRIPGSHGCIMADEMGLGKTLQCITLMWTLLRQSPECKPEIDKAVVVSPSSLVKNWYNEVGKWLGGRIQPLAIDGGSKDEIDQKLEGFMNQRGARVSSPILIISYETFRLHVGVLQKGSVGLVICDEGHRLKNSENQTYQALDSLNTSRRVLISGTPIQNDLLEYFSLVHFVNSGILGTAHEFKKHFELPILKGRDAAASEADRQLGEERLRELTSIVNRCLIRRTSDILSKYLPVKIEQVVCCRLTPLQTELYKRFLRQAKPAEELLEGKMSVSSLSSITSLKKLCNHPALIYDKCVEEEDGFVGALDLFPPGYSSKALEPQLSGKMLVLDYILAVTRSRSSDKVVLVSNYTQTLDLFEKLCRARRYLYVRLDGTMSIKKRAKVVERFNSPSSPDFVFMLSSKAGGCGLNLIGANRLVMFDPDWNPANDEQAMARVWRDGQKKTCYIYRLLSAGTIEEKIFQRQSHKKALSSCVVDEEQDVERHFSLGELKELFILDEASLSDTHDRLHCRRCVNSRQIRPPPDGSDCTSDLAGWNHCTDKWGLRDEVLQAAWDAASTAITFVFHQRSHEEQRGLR
# FN deposition inh: inhibitors of fibronectin matrix deposition, primary screen, AH1F cells, Alexa488-fibronectin fluorescence, plate reader. AH1F fibroblasts, overnight. inhibition, % at 12.6 µM. 350,000 tested, 0.086% active;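 active = mean inhibition across replicates of 30% or more, regardless of how many single replicates reach that level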
#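 Assay system: AH1F fibroblasts / Quantity: 10000 cells per well / Medium: DMEM plus 2% serum, read in PBS / Reagent: labelled fibronectin 24 nM / Dosing: single dose, pinned / Times: 1 h cell attachment, overnight exposure to compound and label / Signal: fluorescence, ex 485 nm, em 525 nm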
# PAX8 inh HTS: inhibitors of PAX8-driven TPO luciferase reporter, primary screen, RMG-I cells, single concentration. SteadyGlo, 24 h. inhibition, % at 12.6 µM. 360,000 tested, 1.2% active. AID 652154, 2013;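 active = mean replicate inhibition at least 60% with every replicate also reaching 60%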;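 also: luciferase light reporting Pax8 driven TPO promoter activity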
# DNA binder FP: DNA-binding compounds via dye displacement, dose response, artefact control for RAD52 inhibitor project, biochemical, fluorescence polarization, cherry-pick; shares compounds with RAD52 anneal inh; Salmon sperm DNA/acridine orange FP displacement; AC50, µM; 1,000 tested, 8% active; AID 652128, 2013;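 active = fitted half-maximal concentration for signal loss at or below twice the highest dose tested, in every separate run, actives reach about 64 µM in these data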
# Hits are given with their value; 0 = inactive; ? = inconclusive; - = not tested or not shown. Shown are actives, neighbours in structure and some others; about 1.3% of the full set was active somewhere.
SMILES,RAD52 anneal inh,RAD54 branch,FN deposition inh,PAX8 inh HTS,DNA binder FP
Cc1cccc2c1-c1sc(C(=O)NCCCN3CCC(C)CC3)cc1CO2,61.0,0,0,0,0
CCCn1c(=O)c(C(=O)OCC)c(O)c2cc(Br)ccc21,-,-,0,0,-
CN1CCN(c2cc(-c3cc(O)c4ncccc4c3)ccn2)CC1,107,0,0,0,0
COc1cc(C(=O)N2CCC(N3CCN(C)CC3)CC2)ccc1Nc1ncc2c(n1)N(C)c1ccccc1C(=O)N2C,76.7,-,0,0,0
Cc1ccc(C)n1-c1nnc(N2CCC(C(=O)N3CCN(C)CC3)CC2)s1,55.8,0,0,0,0
O=C(C[C@@H]1CC[C@@H]2[C@H](COC[C@H](O)CN2Cc2cccc(Cl)c2)O1)N1CCOCC1,0,0,0,0,-
CCN1CCN(C(=O)C2CCN(c3nnc(-n4c(C)ccc4C)s3)CC2)CC1,57.8,0,0,0,0
CCOCCOC(=O)COc1ccc2c(=O)c(Oc3ccc(OC)cc3)coc2c1,0,0,0,0,-
CCCCCCCCCCCCCCCC[N+](C)(C)CCl,87.8,-,0,106.3,31.5µM
Cc1nc2cc(N)ccc2n1C1CCCCC1,91,-,0,0,0
O=C(CNC(=O)c1ccc2c(c1)OCO2)NCc1cccs1,0,0,-,0,-
COc1ccc2nc(NCCNC(=S)NCCCN3CCOCC3)c(C#N)cc2c1,70,-,-,0,0
CN1C(=O)c2cc(NC(=O)c3cccc(Cl)c3)ccc2OC[C@H]2O[C@@H](CC(=O)NC3CCCCC3)CC[C@@H]21,0,-,0,-,-
CN1CCc2c(sc(N)c2C(=O)O)C1,74.1,-,0,0,0
CC(C)CC#Cc1ccc2c(c1)O[C@H](CN(C)S(=O)(=O)c1cccc(F)c1)[C@H](C)CN([C@H](C)CO)S2(=O)=O,0,0,-,-,-
CCOC(=O)N1CCN(C(=S)Nc2ccc3nc(N4CCN(CC)CC4)cc(C)c3c2)CC1,53.7,0,0,0,0
COc1cccc(C2/C(=C(\O)c3ccc4c(c3)OCCO4)C(=O)C(=O)N2CC2CCCO2)c1 (centres undefined),0,0,0,0,-
Cc1ccc(S(=O)(=O)N2C[C@H]3C(=O)C[C@@H](c4ccccc4)N(S(=O)(=O)c4ccc(C)cc4)[C@H]3C[C@H]2c2cccs2)cc1,0,0,0,0,-
COCC(=O)N1C[C@@H](C)[C@@H](OC)CN(C)C(=O)c2ccc(NS(C)(=O)=O)cc2OC[C@H]1C,0,0,0,0,-
CC(=O)Nc1cccc(N(C(=O)C2COc3ccccc3O2)C(C(=O)NC2CCCCC2)c2cn(C)nc2C)c1 (centres undefined),0,-,0,0,-
CCN(C(=O)c1cccnc1)c1ccccc1,-,0,0,0,-
CCN(CC)CCNc1ccc(CO)c2oc3cc(Cl)ccc3c(=O)c12,56.6,104.8,0,0,0
Cc1ccc2c(c1)c1c(n2CC(O)CN2CCCCCC2)CCCC1 (centres undefined),80.5,0,0,0,0
CCOc1ccc2[nH]c3c(c2c1)CNCC3,55,0,0,0,0
CN(C)CCCN(C(=O)c1ccc(N2C(=O)CCC2=O)cc1)c1nc2c(F)cccc2s1,0,0,0,0,-
SMILES,RAD52 anneal inh,RAD54 branch,FN deposition inh,PAX8 inh HTS,DNA binder FP
O=C(c1cnccn1)N1CC(=O)N2[C@H](C1)[C@H](c1ccc(C#CC3CCCCC3)cc1)[C@@H]2CO,0,-,0,0,-
O=C(Cc1cccc(NC(=O)C2CCCN(C(=O)C3CCC3)C2)c1)Nc1ccc(C(=O)N2CCOCC2)cc1 (centres undefined),0,0,0,0,-
OC(CN1CCCCC1)Cn1c2ccccc2c2cc(Br)ccc21 (centres undefined),57.5,0,0,0,0
O=C1c2cccc(NCCCNCCO)c2C(=O)c2cccc(NCCCNCCO)c21,91,-,-,0,1.5µM
CCCCN(CCCNC(=S)NCCCc1cnc[nH]1)c1ccc(Br)cn1,55.4,0,0,0,0
CN(C)CCCN(C(=O)c1ccc(Br)s1)c1nc2cc3c(cc2s1)OCCO3,68.4,0,0,0,0
C[N+](C)(C)CC(=O)N/N=C/c1c2ccccc2cc2ccccc12,94.3,91.9,0,0,55.2µM
COc1cc2c(cc1OC)CN(c1nc(CN3CCCC3)nc3sc(C)c(C)c13)CC2,65.3,-,0,0,0
NCc1ccc(OCCCN2CCC(C(O)(C3=CCCC3)c3ccccc3)CC2)cc1 (centres undefined),67.1,-,0,0,0
Cc1ccccc1-c1ccc(C2[C@@H]3CN(C(=O)Nc4ccc(F)cc4)C[C@H]2N3)cc1 (some centres undefined),-,-,0,?,-
CCN(CC)C(=O)[C@H]1CC(CC(=O)NCc2cccc(C(F)(F)F)c2)C(=O)N2CCc3c([nH]c4ccccc34)[C@]12C (some centres undefined),0,0,0,0,-
C#CCOCCOCCOCCNc1nc(N2CCN(C(=O)[C@H](CCCCN)n3cc(CN)nn3)CC2)nc(N2CCN(C(=O)[C@H](CCCCN)n3cc([C@@H](N)[C@H](C)CC)nn3)CC2)n1,72,79,0,0,37µM
CCN(CC)CCCNC(=O)C(C)n1nc(C)c2sc3ccccc3c2c1=O (centres undefined),-,-,0,0,-
Clc1ccc(-c2csc(N3CCCCCC3)n2)cc1,0,0,0,0,-
NC(=S)N/N=C/c1ccc2c(c1)OCCO2,0,-,0,0,-
COc1ccc(Cl)cc1S(=O)(=O)NCCCn1ccnc1,0,0,0,0,-
CCCCN(CC)CCNC(=O)CCC(=O)Nc1ccc2nc(N3CCN(C)CC3)cc(C)c2c1,81.0,0,0,0,0
CCS(=O)(=O)N1CCN(C2Cc3ccccc3C2)CC1,-,0,0,0,-
COc1ccccc1N=Nc1ccc(N)c(C)c1,0,0,0,0,-
CCN(CC)CCN1CCn2c3c(c4cc(C)ccc42)CCCC31 (centres undefined),62.7,-,0,0,0
C[C@@H]1CN([C@@H](C)CO)S(=O)(=O)c2ccc(-c3ccccc3)cc2O[C@@H]1CN(C)S(=O)(=O)c1ccccc1F,0,0,-,0,-
Cc1[nH]c2ccccc2c1CCCO,0,-,0,0,-
CC1(C(=O)Nc2cccc(Oc3ccccc3)c2)Cc2c(-c3ccccc3)ccnc2O1 (centres undefined),0,0,0,0,-
CCn1c(C)nc2cc(N)ccc21,93.2,-,0,0,0
CC1CCCCN1CCNC(=O)c1ccc2c(c1)N(Cc1cccc(Cl)c1)C(=O)c1ccccc1S2=O (centres undefined),0,0,0,0,-
SMILES,RAD52 anneal inh,RAD54 branch,FN deposition inh,PAX8 inh HTS,DNA binder FP
CN(C)c1ccc(/C=N/n2c(C3CCCCC3)n[nH]c2=S)cc1,97.4,0,0,0,0
CN(C)CCCNc1nc2cc(-c3cccc(C(F)(F)F)c3)sc2c(=O)n1C,65.7,0,0,0,?
C=CCn1nnnc1SCC(=O)Nc1ccccc1C(=O)OC,-,0,-,-,-
CN(C)CCCNC(=O)/C(=C/c1ccc(-c2ccc([N+](=O)[O-])cc2)o1)NC(=O)c1ccccc1,0,0,0,0,-
CN(CC(=O)Nc1ccc(S(=O)(=O)N2CCCC2)cc1)CC(=O)Nc1cccc(F)c1,58.3,0,0,0,0
CC=Cc1ccc2n(c1=O)C[C@@H]1[C@@H](CO)[C@H](C(=O)NC3CCCC3)N(CCC)[C@H]21 (mixture of isomers),0,-,-,-,-
O=C1N[C@@H](Cc2c[nH]c3ccccc23)COC(=O)[C@H](Cc2ccc(F)cc2)C/C=C\C[C@H]1CC(=O)N(CCO)Cc1ccccc1,0,0,0,0,-
CN1CCN(CCCNC(=O)c2ccc(/C=C3\Sc4ccccc4N(Cc4ccc(F)cc4)C3=O)cc2)CC1,92.0,0,0,0,0
C[C@H](O)[C@@H]1CN2CCc3ccc(-c4ccc5c(c4)OCO5)cc3[C@@H]2C[C@@H]1N(C)Cc1ccccc1,0,-,0,0,-
NC(=NCc1ccccc1)NN=Cc1ccnc2ccccc12,64.3,-,0,0,0

# Bioassay records deposited in PubChem BioAssay by Broad Institute.
